Experimental data collected from several papers.
Compare with care: the assays were run in different laboratories.
Target: Acetylcholinesterase (ACHE, Homo sapiens, UniProt P22303)
Observed: enzyme activity
Action: inhibitor

`Cc1cc(C)cc(NC(=O)CSc2nnc(COc3ccc4ccccc4c3)n2-c2ccccc2)c1` has an IC50 of 1120 nM (Ellman).
`COc1cc(-c2nc3ccccc3s2)cc2c1OCC(=O)N2CC(=O)N[C@@H](CC(C)C)C(=O)O` has an IC50 of over 265000 nM (Ellman).
`O=C(CSc1nnc(COc2ccc3ccccc3c2)n1-c1ccccc1)Nc1ccccc1` gave an IC50 of 1870 nM (Ellman).
`O=c1cc(CSc2ccc(N=Cc3ccccc3F)cc2)occ1O` gave an IC50 of 4100 nM (Ellman).
With `COc1cc(-c2nc3ccccc3s2)cc(NC(C)=O)c1OCC(=O)N[C@H](C(=O)O)C(C)C` the IC50 was over 271000 nM (Ellman).
`O=c1cc(CSc2ccc(N=Cc3cccc(F)c3)cc2)occ1O` gave an IC50 of 26300 nM (Ellman).
`CC(C)c1cc2c(c(O)c1O)[C@@]13CCCC(C)(C)[C@@H]1[C@H](OC3=O)[C@H]2O` gave an IC50 of 0.734 nM.
`CC(=O)c1c(C)c2cnc(Nc3ccc(C4CCN(CCS(C)(=O)=O)CC4)cn3)nc2n(C2CCCC2)c1=O` has an IC50 of 250 nM.
`COc1cc(-c2nc3ccccc3s2)cc2c1OCC(=O)N2CC(=O)NCC(=O)O` gave an IC50 of over 299000 nM (Ellman).
`O=c1cc(CSc2ccc(N=Cc3ccc(Cl)cc3)cc2)occ1O` gave an IC50 of 1330 nM (Ellman).
With `CCc1cccc(C)c1NC(=O)CSc1nnc(COc2ccc3ccccc3c2)n1-c1ccccc1` the IC50 was 1420 nM (Ellman).
`O=c1cc(CSc2ccc(N=Cc3cccc(Cl)c3)cc2)occ1O` has an IC50 of 13200 nM (Ellman).
The IC50 of `COc1cc(-c2nc3ccccc3s2)cc2c1OCC(=O)N2CC(=O)N[C@@H](Cc1ccccc1)C(=O)O` is reported as over 247000 nM (Ellman).
With `Cc1cccc(C)c1NC(=O)CSc1nnc(COc2ccc3ccccc3c2)n1-c1ccccc1` the IC50 was 1010 nM (Ellman).
With `O=c1cc(CSc2ccc(N=Cc3ccc(Br)cc3)cc2)occ1O` the IC50 was 570 nM (Ellman).
For `CC(C)c1cc2c(c(O)c1O)[C@@]1(C(=O)O)CCCC(C)(C)[C@@H]1CC2`, the IC50 was 0.78 nM.
